Measured values gathered from unrelated publications.
Each line is one published result; the experiments were not run side by side. pEC50: −log10 of the molar value.
Effect on: cell growth or viability

| Structure (SMILES) | cell line | technique | concentration | time | quantity | value |
| --- | --- | --- | --- | --- | --- | --- |
| O=C(Nc1ccc(Oc2nnc(-c3ccc(Cl)cc3)c3ccccc23)cc1)c1cccc([N+](=O)[O-])c1 | MCF7 | MTT | 78 nM |  | cell death | 4.29% |
| CCOC(=O)c1nn(-c2cccc(Cl)c2)/c(=N/N=C(\C)c2ccc(NC(=O)c3ccccc3)cc2)s1 | MCF7 | MTT | 0.312 µM |  | viability | 6.34% |
| COc1ccc(CNC[C@@](C)(O)[C@@H]2CC[C@@H](C)C[C@H]2OCc2ccccc2)cc1 | MCF7 | MTT | 30 µM | 72 h | inhibition | 97% |
| CC(=O)Nc1ccc(/C(C)=N/N=c2\sc(C(C)=O)nn2-c2ccc(C)cc2)cc1 | MCF7 | MTT | 0.312 µM |  | viability | 99.7% |
| C[C@@H]1CC[C@@H]([C@](O)(CNCc2cccc3ccccc23)COCc2ccccc2)[C@H](OCc2ccccc2)C1 | MCF7 | MTT | 10 µM | 72 h | inhibition | 81.1% |
| C=CC(=O)NC1CCN(c2ncc3ncnc(Nc4ccc(Oc5ccc6c(c5)ncn6C)c(C)c4)c3n2)CC1 | C-33-A |  |  |  | pEC50 | 6.94 |
| C[C@@H]1CC[C@@H]([C@@](C)(O)Cn2cnc3ccccc32)[C@H](OCc2ccccc2)C1 | MCF7 | MTT | 10 µM | 72 h | inhibition | 55.2% |
| Cc1c(C(=O)O)ccc2c3n(nc12)[C@@H]1[C@H](C3)N(CC2CC2)[C@@]2(C(=O)Nc3cc(Cl)ccc32)[C@H]1c1cccc(Cl)c1F | SJSA-1 |  |  |  | GI50 | 0.31 nM |
| CCOC(=O)c1nn(-c2cccc(Cl)c2)/c(=N/N=C(\C)c2ccc(NC(=O)c3ccc(Cl)cc3)cc2)s1 | MCF7 | MTT | 1.25 µM |  | viability | 3.36% |
| O=C(Nc1ccc(Oc2nnc(-c3ccc(Cl)cc3)c3ccccc23)cc1)c1ccccc1 | MCF7 | MTT | 0.625 µM | 24 h | viability | 3.76% |
| CC(=O)c1nn(-c2ccccc2Cl)/c(=N/N=C(\C)c2ccc(NC(=O)c3ccccc3)cc2)s1 | MCF7 | MTT | 0.312 µM |  | viability | 7.5% |
| CC(=NNC(=O)c1ccccc1Cl)c1ccc(Nc2nnc(-c3ccc(Cl)cc3)c3ccccc23)cc1 | MCF7 | MTT | 0.625 µM |  | cell death | 0.177% |
| COc1cccc(CNC[C@@](C)(O)[C@@H]2CC[C@@H](C)C[C@H]2OCc2ccccc2)c1 | MCF7 | MTT | 30 µM | 72 h | inhibition | 95.9% |
| S=C(Nc1ccccc1)Nc1ccc(Oc2nnc(-c3ccc(Cl)cc3)c3ccccc23)cc1 | MCF7 | MTT | 10 µM |  | cell death | 97.2% |
| C=C(COCc1ccc(F)cc1)[C@@H]1CC[C@@H](C)C[C@H]1OCc1ccc(F)cc1 | MCF7 | MTT | 30 µM | 72 h | inhibition | 46.2% |
| CC(=NNC(=S)Nc1ccccc1)c1ccc(Nc2nnc(-c3ccc(Cl)cc3)c3ccccc23)cc1 | MCF7 | MTT | 0.625 µM |  | cell death | 43% |
| CC(=O)c1nn(-c2ccc(C)cc2)/c(=N/N=C(\C)c2ccc(NC(=O)c3ccccc3)cc2)s1 | MCF7 | MTT | 0.312 µM |  | viability | 4.36% |
| C[C@@H]1CC[C@@H]([C@](C)(O)CNCc2ccccc2F)[C@H](OCc2ccccc2)C1 | MCF7 | MTT | 10 µM | 72 h | inhibition | 39% |
| CC(=NNC(=O)c1ccccc1)c1ccc(Nc2nnc(-c3ccc(Cl)cc3)c3ccccc23)cc1 | MCF7 | MTT | 0.625 µM |  | cell death | 1.42% |
| COc1ccc(COC[C@@](O)(CNCc2ccccc2)[C@@H]2CC[C@@H](C)C[C@H]2OCc2ccc(OC)cc2)cc1 | MCF7 | MTT | 10 µM | 72 h | inhibition | 96.2% |
| O=C(Nc1ccccc1)Nc1ccc(Oc2nnc(-c3ccc(Cl)cc3)c3ccccc23)cc1 | MCF7 | MTT | 1.25 µM | 24 h | viability | 3.85% |
